# According to ChEMBL document CHEMBL3351898, “4-Aminoquinoline-pyrimidine hybrids: synthesis, antimalarial activity, heme binding and docking studies” (Eur J Med Chem, 2015):
# Activity calls are given as the source filed them. The rule behind the calls is not given here.
# Columns and labels:
# [1] = Resistance index, ratio of IC50 for chloroquine-resistant Plasmodium falciparum W2 to IC50 for chloroquine-sensitive Plasmodium falciparum D6; assay type: functional
# [2] = Selectivity index, ratio of IC50 for African green monkey Vero cells to IC50 for chloroquine-resistant Plasmodium falciparum W2; assay type: toxicity, cell-based; settings: read-out: Ratio IC50
# How it was run: (§1)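 Vero cells seeded at 25,000 cells/well and grown 24 h, then exposed to a range of compound concentrations for 48 h. Viability measured by Neutral Red uptake; IC50 from dose-response curves. SI calculated as Vero IC50 divided by antiplasmodial IC50 for the named strain.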
# [3] = test system: Vero; test: Cytotoxicity against African green monkey Vero cells after 72 hrs by neutral red assay; assay type: cell-based, Chlorocebus sabaeus; settings: in the assay text read “after 48 hrs” for “after 72 hrs”
# How it was run: (§2)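 Vero cells (monkey kidney […]) were seeded at 25,000 cells/well and incubated 24 h, then exposed to a range of compound concentrations for 48 h. Viable cells were counted by Neutral Red assay, and IC50 was obtained from dose-response curves.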
# [4] = Selectivity index, ratio of IC50 for African green monkey Vero cells to IC50 for chloroquine-sensitive Plasmodium falciparum D6; assay type: toxicity, cell-based; settings: read-out: Ratio IC50; how it was run: as §1
# [5] = test system: Plasmodium falciparum; test: Antimalarial activity against chloroquine-sensitive Plasmodium falciparum D6 assessed as inhibition of parasite growth after 72 hrs by parasite LDH release assay; assay type: functional, organism-based; settings: D6, 72 h
# How it was run: (§3)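 Asexual P. falciparum cultures at 2% parasitemia and 2% hematocrit in RPMI 1640 with 10% human serum and amikacin were added to serially diluted compound. Plates were incubated 72 h at 37 °C under 90% N2/5% O2/5% CO2. Growth was read by pLDH: Malstat reagent 30 min at room temperature, then NBT/PES 1 h in the dark. IC50 taken from dose-response curves; chloroquine and pyrimethamine controls.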
# [6] = test system: Plasmodium falciparum; test: Antimalarial activity against chloroquine-resistant Plasmodium falciparum W2 assessed as inhibition of parasite growth after 72 hrs by parasite LDH release assay; assay type: functional, organism-based; settings: W2, 72 h; how it was run: as §3
# [7] = test system: Plasmodium falciparum; test: Antimalarial activity against chloroquine-resistant Plasmodium falciparum W2 assessed as inhibition of parasite growth up to 19 uM after 72 hrs by parasite LDH release assay; assay type: functional, organism-based; how it was run: as §3
# [8] = test system: Vero; test: Cytotoxicity against African green monkey Vero cells up to 20 uM after 72 hrs by neutral red assay; assay type: cell-based; settings: chlorocebus sabaeus, 48 h, in the assay text read “48 hrs” for “72 hrs”; how it was run: as §2
# [9] = test system: Plasmodium berghei; test: Antimalarial activity against Plasmodium berghei infected in mouse assessed as mean survival time at 100 mg/kg/day, po dosed on days 0, 1 and 2 post infection; assay type: functional
# How it was run: (§4)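 P. berghei-infected mice dosed orally with test agent at 11.1, 33.3 or 100 mg/kg, once daily for 3 days; vehicle and chloroquine controls. Mean survival time recorded; parasitemia on days 5 and 7 expressed as % suppression, taking mean vehicle-control parasitemia as 100%.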
# [10] = test system: Plasmodium berghei; test: Antimalarial activity against Plasmodium berghei infected in mouse assessed as reduction in parasitemia at 33.3 mg/kg/day, po dosed on days 0, 1 and 2 post infection measured on day 5; assay type: functional; settings: 120 h
# How it was run: (§5)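 P. berghei-infected mice were given the compound orally at 11.1, 33.3 or 100 mg/kg × 3 days. Vehicle and chloroquine groups were included. Parasitemia was read on days 5 and 7, and % suppression was calculated with mean parasitemia in the vehicle control taken as 100%. Mean survival time was also recorded.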
# [11] = test system: Plasmodium berghei; test: Antimalarial activity against Plasmodium berghei infected in mouse assessed as mean survival time at 33.3 mg/kg/day, po dosed on days 0, 1 and 2 post infection; assay type: functional; how it was run: as §4
# [12] = test system: Plasmodium berghei; test: Antimalarial activity against Plasmodium berghei infected in mouse assessed as reduction in parasitemia at 11.1 mg/kg/day, po dosed on days 0, 1 and 2 post infection measured on day 5; assay type: functional; settings: 120 h; how it was run: as §5
# [13] = test system: Plasmodium berghei; test: Antimalarial activity against Plasmodium berghei infected in mouse assessed as reduction in parasitemia at 100 mg/kg/day, po dosed on days 0, 1 and 2 post infection measured on day 5; assay type: functional; settings: 120 h; how it was run: as §5
# [14] = test system: Plasmodium berghei; test: Antimalarial activity against Plasmodium berghei infected in mouse assessed as mean survival time at 11.1 mg/kg/day, po dosed on days 0, 1 and 2 post infection; assay type: functional; how it was run: as §4
# [15] = test system: Plasmodium berghei; test: Antimalarial activity against Plasmodium berghei infected in mouse assessed as reduction in parasitemia at 33.3 mg/kg/day, po dosed on days 0, 1 and 2 post infection measured on day 7; assay type: functional; settings: 168 h; how it was run: as §5
# [16] = test system: Plasmodium berghei; test: Antimalarial activity against Plasmodium berghei infected in mouse assessed as reduction in parasitemia at 100 mg/kg/day, po dosed on days 0, 1 and 2 post infection measured on day 7; assay type: functional; settings: 168 h; how it was run: as §5
# [17] = test system: Heme; test: Binding affinity to heme (unknown origin) assessed as reduction in Fe(3+) intensity at pH 5.6
# [18] = test system: Heme; test: Binding affinity to monomeric heme (unknown origin) assessed as binding constant at pH 7.4
# How it was run: (§6)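 Hematin in 40% DMSO (monomeric heme, Soret band 402 nm) was titrated with compound in 0.02 M HEPES pH 7.4 or 0.02 M MES pH 5.6. Association constants (log K) were calculated from the titration data, and stoichiometry was taken from a Job's plot of absorbance at 402 nm against compound mole fraction.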
# [19] = test system: mu-oxodimeric heme; test: Binding affinity to mu-oxo-heme (unknown origin) assessed as binding constant at pH 5.8
# How it was run: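 μ-Oxo-dimeric heme in 20 mM phosphate buffer pH 5.8 was titrated with compound, following the decrease in absorbance at 362 nm. The log K was derived from the titration, and stoichiometry came from a Job's plot.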
# [20] = test system: Heme; test: Binding affinity to heme (unknown origin) assessed as reduction in Fe(3+) intensity
# [21] = test system: Heme; test: Binding affinity to heme (unknown origin) assessed as reduction in Fe(3+) intensity at pH 7.4
# [22] = test system: Heme; test: Binding affinity to monomeric heme (unknown origin) assessed as binding constant at pH 5.6; how it was run: as §6
# [23] = Chlorocebus sabaeus, Vero, 48 h, read-out: IC50
Compound,Ratio IC50 [1],selectivity ratio [2],"IC50 [3, 23] [nM]",selectivity ratio [4],IC50 [5] [nM],IC50 [6] [nM],Activity [8],IC50 ([3]; vero),also measured
Clc1ccc2c(NCCCNc3nccc(Nc4ccc(Br)cc4)n3)ccnc2c1,0.95,237,11200,228,49,47,,,
CCc1nc(N)nc(N)c1-c1ccc(Cl)cc1,,,,,,,,,growth inhibition (GI) [7]: inactive
COc1cc(Nc2ccnc(NCCCNc3ccnc4cc(Cl)ccc34)n2)cc(OC)c1,2.81,121,12900,340,38,107,,,
Clc1ccc2c(NCCCCNc3nccc(Nc4ccc(Br)cc4)n3)ccnc2c1,1.34,159,10000,214,47,63,,,
Clc1ccc(Nc2ccnc(NCCCNc3ccnc4cc(Cl)ccc34)n2)cc1,9.46,30.2,13400,286,47,445,,,
Cc1ccc(Nc2ccnc(NCCCNc3ccnc4cc(Cl)ccc34)n2)cc1,2.26,53.4,18500,121,153,346,,,
Fc1ccc(Nc2ccnc(NCCNc3ccnc4cc(Cl)ccc34)n2)cc1,1.65,> 2,,> 3.32,6020,9990,Non-toxic,Not Active,
COc1ccc(Nc2ccnc(NCCCNc3ccnc4cc(Cl)ccc34)n2)cc1,2.02,165,13300,333,40,81,,,
Clc1ccc2c(NCCNc3nccc(Nc4ccc(Br)cc4)n3)ccnc2c1,3.67,> 147,,> 541,37,136,Non-toxic,Not Active,
COc1cc(Nc2ccnc(NCCCCNc3ccnc4cc(Cl)ccc34)n2)cc(OC)c1,2.72,104,12500,285,44,120,,,
Clc1ccc(Nc2ccnc(NCCCCNc3ccnc4cc(Cl)ccc34)n2)cc1,1.18,212,11000,251,44,52,,,
Fc1ccc(Nc2ccnc(NCCCCNc3ccnc4cc(Cl)ccc34)n2)cc1,1.82,> 3.43,,> 6.25,3200,5830,Non-toxic,Not Active,
COc1cc(Nc2ccnc(NCCNc3ccnc4cc(Cl)ccc34)n2)cc(OC)c1,1.75,> 345,,> 606,33,58,Non-toxic,Not Active,MST [9]: 9 days; inhibition in vivo at 33.3 mg/kg/day [10]: 15.1%; MST [11]: 8.6 days; inhibition in vivo at 11.1 mg/kg/day [12]: 1.77%; inhibition in vivo at 100 mg/kg/day [13]: 42.1%; MST [14]: 5 days; inhibition in vivo at 33.3 mg/kg/day [15]: 6.2%; inhibition in vivo at 100 mg/kg/day [16]: 10.4%
COc1ccc(Nc2ccnc(NCCNc3ccnc4cc(Cl)ccc34)n2)cc1,6.03,> 83,,> 500,40,241,Non-toxic,Not Active,
Cc1ccc(Nc2ccnc(NCCNc3ccnc4cc(Cl)ccc34)n2)cc1,1.41,95.1,13600,135,101,143,,,
Clc1ccc2c(NCCCCNc3nccc(Nc4ccccc4)n3)ccnc2c1,9.15,35.5,14300,326,44,403,,,
Clc1ccc2c(NCCCNc3nccc(Nc4ccccc4)n3)ccnc2c1,7.57,89.2,12800,676,19,144,,,
Clc1ccc2c(NCCNc3nccc(Nc4ccccc4)n3)ccnc2c1,1.05,> 13.1,,> 13.2,1510,1530,Non-toxic,Not Active,
COc1ccc(Nc2ccnc(NCCCCNc3ccnc4cc(Cl)ccc34)n2)cc1,1.34,166,11100,223,50,67,,,
Fc1ccc(Nc2ccnc(NCCCNc3ccnc4cc(Cl)ccc34)n2)cc1,3.35,146,13700,490,28,94,,,
Clc1ccc(Nc2ccnc(NCCNc3ccnc4cc(Cl)ccc34)n2)cc1,0.978,342,15800,335,47,46,,,Activity [17]: Active; log K [18]: 5.04; log K [19]: 5.12; Activity [20]: Active; Activity [21]: Active; log K [22]: 5.51
CCN(CC)CCCC(C)Nc1ccnc2cc(Cl)ccc12 (configuration not stated) [CHLOROQUINE],,,,,,,Non-toxic,Not Active,MST [9]: 26.2 days; inhibition in vivo at 100 mg/kg/day [13]: 100%; inhibition in vivo at 100 mg/kg/day [16]: 100%
Cc1ccc(Nc2ccnc(NCCCCNc3ccnc4cc(Cl)ccc34)n2)cc1,3.75,37.2,19300,140,138,518,,,
